Assay results reported in ChEMBL document CHEMBL1145835, “Novel potent 5-HT(1F) receptor agonists: structure-activity studies of a series of substituted N-[3-(1-methyl-4-piperidinyl)-1H-pyrrolo[3,2-b]pyridin-5-yl]amides” (J Med Chem, 2003).

Legend:
[1] = molecular target: T1, 5-hydroxytryptamine receptor 1A (Homo sapiens, UniProt P08908); assay: In vitro binding affinity by radioligand binding assay using cell line expressing human 5-hydroxytryptamine 1A receptor
T1 sequence (P08908 whole entry): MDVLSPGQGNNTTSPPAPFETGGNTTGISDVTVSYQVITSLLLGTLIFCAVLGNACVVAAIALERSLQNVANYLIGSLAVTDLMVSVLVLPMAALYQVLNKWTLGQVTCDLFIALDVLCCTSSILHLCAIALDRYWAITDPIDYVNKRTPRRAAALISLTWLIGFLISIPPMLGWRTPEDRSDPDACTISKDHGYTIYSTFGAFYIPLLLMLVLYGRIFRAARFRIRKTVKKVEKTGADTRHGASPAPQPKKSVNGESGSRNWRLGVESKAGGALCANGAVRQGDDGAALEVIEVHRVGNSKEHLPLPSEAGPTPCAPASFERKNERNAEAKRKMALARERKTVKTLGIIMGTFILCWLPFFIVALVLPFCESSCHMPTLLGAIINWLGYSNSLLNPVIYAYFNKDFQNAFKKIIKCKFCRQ
In short: (§1)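 Ki (nM) from radioligand binding on cell lines each expressing one human serotonin receptor subtype. Values are means of at least three determinations with SEM. ND: Ki not determined, when a 10⁻⁷ M test ligand gave <50% displacement of radioligand.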

[2] = molecular target: 5-hydroxytryptamine receptor 2A (Homo sapiens, UniProt P28223); assay: In vitro binding affinity by radioligand binding assay using cell line expressing human 5-hydroxytryptamine 2A receptor
[3] = molecular target: 5-hydroxytryptamine receptor 6 (Homo sapiens, UniProt P50406); assay: In vitro binding affinity by radioligand binding assay using cell line expressing human 5-hydroxytryptamine 6 receptor
[4] = molecular target: T2, 5-hydroxytryptamine receptor 1F (Homo sapiens, UniProt P30939); assay: In vitro binding affinity was determined by radioligand binding assay using cell line expressing human 5-hydroxytryptamine 1F receptor; in short: as §1
T2 sequence (P30939 whole entry): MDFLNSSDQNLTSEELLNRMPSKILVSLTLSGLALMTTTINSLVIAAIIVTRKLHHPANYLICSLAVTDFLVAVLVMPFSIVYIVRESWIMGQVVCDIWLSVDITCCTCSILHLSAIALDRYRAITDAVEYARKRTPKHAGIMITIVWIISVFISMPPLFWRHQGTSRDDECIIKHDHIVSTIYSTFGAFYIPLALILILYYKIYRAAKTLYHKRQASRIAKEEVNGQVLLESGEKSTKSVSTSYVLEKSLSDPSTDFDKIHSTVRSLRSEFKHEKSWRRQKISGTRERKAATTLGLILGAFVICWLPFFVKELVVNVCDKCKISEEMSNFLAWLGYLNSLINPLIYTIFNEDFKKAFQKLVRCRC

[5] = species: Oryctolagus cuniculus; assay: In vitro contractile response in rabbit saphenous vein; assay type: functional
In short: (§2)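 Rabbit saphenous vein rings. Maximal contraction is expressed as % of the contraction induced by KCl (67 mM), with the concentration giving the maximal response recorded. Means (SEM) of three to seven determinations.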

[6] = molecular target: 5-hydroxytryptamine receptor 1B (Homo sapiens, UniProt P28222); assay: In vitro binding affinity by radioligand binding assay using cell line expressing human 5-hydroxytryptamine 1B receptor
In short: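 Ki (nM) from radioligand binding on cell lines each expressing one human serotonin receptor subtype. Values are means of at least three determinations with SEM.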

[7] = molecular target: 5-hydroxytryptamine receptor 2B (Homo sapiens, UniProt P41595); assay: In vitro binding affinity by radioligand binding assay using cell line expressing human 5-hydroxytryptamine 2B receptor
[8] = molecular target: 5-hydroxytryptamine receptor 7 (Homo sapiens, UniProt P34969); assay: In vitro binding affinity by radioligand binding assay using cell line expressing human 5-hydroxytryptamine 7 receptor
[9] = molecular target: T3, 5-hydroxytryptamine receptor 2C (Homo sapiens, UniProt P28335); assay: In vitro binding affinity by radioligand binding assay using cell line expressing human 5-hydroxytryptamine 2C receptor
T3 sequence (P28335 whole entry): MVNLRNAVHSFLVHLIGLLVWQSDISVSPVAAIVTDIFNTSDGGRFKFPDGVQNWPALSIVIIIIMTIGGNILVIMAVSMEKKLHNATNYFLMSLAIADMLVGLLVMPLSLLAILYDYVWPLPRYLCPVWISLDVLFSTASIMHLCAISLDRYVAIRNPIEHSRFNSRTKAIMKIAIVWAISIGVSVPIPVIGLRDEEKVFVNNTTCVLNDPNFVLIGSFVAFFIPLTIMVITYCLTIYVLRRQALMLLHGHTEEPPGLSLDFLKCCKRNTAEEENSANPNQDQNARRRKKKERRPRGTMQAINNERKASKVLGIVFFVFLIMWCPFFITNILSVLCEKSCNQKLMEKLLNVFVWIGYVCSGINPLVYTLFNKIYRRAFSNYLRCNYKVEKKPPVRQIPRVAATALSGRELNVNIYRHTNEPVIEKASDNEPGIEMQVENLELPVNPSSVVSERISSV

[10] = molecular target: 5-hydroxytryptamine receptor 1D (Homo sapiens, UniProt P28221); assay: In vitro binding affinity by radioligand binding assay using cell line expressing human 5-hydroxytryptamine 1D receptor; in short: as §1
[11] = molecular target: 5-hydroxytryptamine receptor 1E (Homo sapiens, UniProt P28566); assay: In vitro binding affinity by radioligand binding assay using cell line expressing human 5-hydroxytryptamine 1E receptor
[12] = molecular target: 5-hydroxytryptamine receptor 4 (Homo sapiens, UniProt Q13639); assay: In vitro binding affinity by radioligand binding assay using cell line expressing human 5-hydroxytryptamine 4 receptor
[13] = molecular target: T2, 5-hydroxytryptamine receptor 1F; assay: In vitro effective concentration for stimulation of [35S]GTP-gamma-S, binding in mouse LM(tk-)cells expressing the human 5-HT1F receptor; assay type: functional
[14] = species: Oryctolagus cuniculus; assay: In vitro concentration of maximum contractile response in rabbit saphenous vein; assay type: functional; in short: as §2
[15] = system: Cavia porcellus; assay: In vivo efficacy in neurogenic plasma protein extravasation screen using guinea pig neurogenic PPE assay (1 ng/kg, po) at 24 hr postdose; assay type: functional
In short: (§3)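 Guinea pig neurogenic dural PPE screen. Single oral dose of 1 ng/kg, then unilateral trigeminal ganglion stimulation with Evan's blue-labelled plasma protein leakage. Read-out is the fluorescence ratio of stimulated to unstimulated dura at 1 h or 24 h postdose. A ratio near 1 means full efficacy; near 1.8 means ineffective.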

[16] = system: Cavia porcellus; assay: In vivo efficacy in neurogenic plasma protein extravasation screen using guinea pig neurogenic PPE assay (1 ng/kg, po) at 1 hr postdose; assay type: functional; in short: as §3
[17] = molecular target: T4, 5-hydroxytryptamine receptor 1F (Homo sapiens) (UniProt P30939); assay: Maximum stimulation of [35S]GTP-gamma-S, binding expressed relative to the maximal effect of 5-hydroxytryptamine […]; assay type: functional
T4 sequence (whole entry): T2 sequence (P30939 whole entry)

[18] = molecular target: T2, 5-hydroxytryptamine receptor 1F; assay: In vitro effective concentration for stimulation of [35S]GTP-gamma-S, binding in mouse LM(tk-)cells expressing the human 5-hydroxytryptamine 1F receptor; assay type: functional

Sequence of 5-hydroxytryptamine receptor 1B (P28222 whole entry): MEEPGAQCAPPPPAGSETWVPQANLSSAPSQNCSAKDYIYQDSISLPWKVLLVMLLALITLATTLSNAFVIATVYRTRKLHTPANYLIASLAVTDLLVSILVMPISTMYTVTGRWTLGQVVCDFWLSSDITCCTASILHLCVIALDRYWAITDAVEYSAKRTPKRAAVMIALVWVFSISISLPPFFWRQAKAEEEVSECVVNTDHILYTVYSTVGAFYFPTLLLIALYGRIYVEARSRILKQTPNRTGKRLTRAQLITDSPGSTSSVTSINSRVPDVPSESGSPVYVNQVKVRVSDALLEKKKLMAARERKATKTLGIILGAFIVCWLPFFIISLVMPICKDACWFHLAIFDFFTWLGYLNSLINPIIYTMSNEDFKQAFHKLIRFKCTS
Sequence of 5-hydroxytryptamine receptor 1D (P28221 whole entry): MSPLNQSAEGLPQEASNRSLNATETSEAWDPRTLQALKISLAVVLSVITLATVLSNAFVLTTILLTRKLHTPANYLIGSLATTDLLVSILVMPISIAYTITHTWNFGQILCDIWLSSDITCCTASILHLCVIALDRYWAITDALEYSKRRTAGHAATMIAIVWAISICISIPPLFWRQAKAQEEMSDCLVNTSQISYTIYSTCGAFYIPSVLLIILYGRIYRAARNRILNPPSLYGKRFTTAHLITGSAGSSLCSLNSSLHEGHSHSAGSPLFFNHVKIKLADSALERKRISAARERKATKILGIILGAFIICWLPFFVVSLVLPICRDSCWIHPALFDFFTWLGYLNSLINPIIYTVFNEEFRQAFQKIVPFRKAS
Sequence of 5-hydroxytryptamine receptor 4 (Q13639 whole entry): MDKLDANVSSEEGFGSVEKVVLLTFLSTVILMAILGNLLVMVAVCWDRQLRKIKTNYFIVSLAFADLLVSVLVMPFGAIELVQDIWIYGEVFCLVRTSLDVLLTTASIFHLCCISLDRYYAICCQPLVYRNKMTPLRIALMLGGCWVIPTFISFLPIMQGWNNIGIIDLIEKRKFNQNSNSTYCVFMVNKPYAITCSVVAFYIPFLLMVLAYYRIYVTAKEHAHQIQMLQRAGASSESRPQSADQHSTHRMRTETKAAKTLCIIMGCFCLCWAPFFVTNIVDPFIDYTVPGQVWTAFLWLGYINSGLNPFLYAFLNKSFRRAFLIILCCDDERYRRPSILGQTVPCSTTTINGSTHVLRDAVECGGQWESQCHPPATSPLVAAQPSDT
Sequence of 5-hydroxytryptamine receptor 6 (P50406 whole entry): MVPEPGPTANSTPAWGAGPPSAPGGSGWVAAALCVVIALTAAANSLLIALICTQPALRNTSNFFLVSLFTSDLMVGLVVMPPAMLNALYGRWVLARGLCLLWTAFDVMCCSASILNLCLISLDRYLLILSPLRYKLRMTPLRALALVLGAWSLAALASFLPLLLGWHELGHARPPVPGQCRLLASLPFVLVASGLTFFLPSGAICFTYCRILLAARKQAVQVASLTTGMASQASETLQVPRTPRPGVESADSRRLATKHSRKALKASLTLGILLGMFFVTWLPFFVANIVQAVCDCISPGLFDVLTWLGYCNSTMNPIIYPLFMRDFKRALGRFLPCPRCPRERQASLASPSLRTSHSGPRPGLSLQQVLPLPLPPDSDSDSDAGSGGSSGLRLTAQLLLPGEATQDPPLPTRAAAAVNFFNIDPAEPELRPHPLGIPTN
Sequence of 5-hydroxytryptamine receptor 2B (P41595 whole entry): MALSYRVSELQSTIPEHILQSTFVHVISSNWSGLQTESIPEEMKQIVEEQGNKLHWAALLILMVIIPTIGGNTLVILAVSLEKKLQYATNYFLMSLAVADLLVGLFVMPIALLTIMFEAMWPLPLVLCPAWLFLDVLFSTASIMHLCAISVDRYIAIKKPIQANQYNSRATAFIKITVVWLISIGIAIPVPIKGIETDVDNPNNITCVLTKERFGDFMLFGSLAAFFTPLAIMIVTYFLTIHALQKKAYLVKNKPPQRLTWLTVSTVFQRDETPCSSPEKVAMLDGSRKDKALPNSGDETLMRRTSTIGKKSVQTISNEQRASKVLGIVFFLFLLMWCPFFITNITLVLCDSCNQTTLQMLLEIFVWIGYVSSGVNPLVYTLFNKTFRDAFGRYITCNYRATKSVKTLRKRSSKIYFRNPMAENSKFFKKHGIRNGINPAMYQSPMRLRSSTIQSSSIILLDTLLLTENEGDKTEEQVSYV
Sequence of 5-hydroxytryptamine receptor 1E (P28566 whole entry): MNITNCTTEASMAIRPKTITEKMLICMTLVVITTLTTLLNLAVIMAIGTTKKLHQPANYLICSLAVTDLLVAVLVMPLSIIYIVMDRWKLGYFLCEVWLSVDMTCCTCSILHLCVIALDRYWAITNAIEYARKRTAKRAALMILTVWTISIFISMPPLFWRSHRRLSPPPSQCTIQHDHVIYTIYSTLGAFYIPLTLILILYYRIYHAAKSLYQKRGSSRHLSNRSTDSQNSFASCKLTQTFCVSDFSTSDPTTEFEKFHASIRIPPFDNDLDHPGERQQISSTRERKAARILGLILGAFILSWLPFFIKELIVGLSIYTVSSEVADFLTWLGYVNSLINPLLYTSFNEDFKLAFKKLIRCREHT
Sequence of 5-hydroxytryptamine receptor 2A (P28223 whole entry): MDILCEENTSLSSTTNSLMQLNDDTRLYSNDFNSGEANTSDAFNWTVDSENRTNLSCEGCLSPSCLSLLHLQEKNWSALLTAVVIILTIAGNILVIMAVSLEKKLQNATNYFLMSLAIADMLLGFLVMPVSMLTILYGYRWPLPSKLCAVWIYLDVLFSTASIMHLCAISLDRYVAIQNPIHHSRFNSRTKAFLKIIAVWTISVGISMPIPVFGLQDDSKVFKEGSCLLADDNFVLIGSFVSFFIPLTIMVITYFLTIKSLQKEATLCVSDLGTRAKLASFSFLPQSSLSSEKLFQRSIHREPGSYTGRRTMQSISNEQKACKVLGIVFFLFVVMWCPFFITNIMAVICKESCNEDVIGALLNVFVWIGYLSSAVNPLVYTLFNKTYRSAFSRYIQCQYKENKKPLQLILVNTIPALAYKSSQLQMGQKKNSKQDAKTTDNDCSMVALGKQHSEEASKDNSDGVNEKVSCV
Sequence of 5-hydroxytryptamine receptor 7 (P34969 whole entry): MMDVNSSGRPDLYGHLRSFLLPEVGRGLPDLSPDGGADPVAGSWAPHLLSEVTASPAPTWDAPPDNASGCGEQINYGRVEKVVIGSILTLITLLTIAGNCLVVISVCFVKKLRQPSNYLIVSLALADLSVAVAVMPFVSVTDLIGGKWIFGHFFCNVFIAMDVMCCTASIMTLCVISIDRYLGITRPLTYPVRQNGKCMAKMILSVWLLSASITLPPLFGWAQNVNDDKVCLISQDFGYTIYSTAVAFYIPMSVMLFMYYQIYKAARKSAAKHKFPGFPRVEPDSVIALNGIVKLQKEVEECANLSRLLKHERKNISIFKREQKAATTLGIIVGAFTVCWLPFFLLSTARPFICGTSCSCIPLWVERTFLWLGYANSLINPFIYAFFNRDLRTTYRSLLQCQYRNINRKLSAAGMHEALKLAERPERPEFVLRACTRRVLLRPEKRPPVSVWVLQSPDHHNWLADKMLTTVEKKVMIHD

Row | Ki [1] | Ki [2] | Ki [3] | Ki [4] | Ki [6] | Ki [7] | Ki [8] | Ki [9] | Ki [10] | Ki [11] | Ki [12] | EC50 [13] | Emax [17] | EC50 [18] | SMILES | Response [5] | Concentration of max response [14] | Efficacy [15] | Efficacy [16]
1 | 56 nM | 4800 nM | > 10000 nM | 7.6 nM | 1200 nM | > 10000 nM | > 5000 nM | 1900 nM | 730 nM | 660 nM | 4000 nM |  |  |  | CN1CCC(c2c[nH]c3ccc(NC(=O)c4ccc(F)cc4)nc23)CC1 | 16% |  |  | 
2 | 620 nM |  |  | 5 nM | 270 nM |  |  |  | 250 nM |  |  | 36 nM | 98% |  | CC(=O)Nc1ccc2[nH]cc(C3CCN(C)CC3)c2n1 | 5.7% | 30 µM | 1.1 | 1
3 | 1000 nM | 3400 nM | 1120 nM | 5.5 nM | 720 nM | > 10000 nM |  | 310 nM | 730 nM | 770 nM | 2400 nM |  | 88% | 32 nM | CCC(=O)Nc1ccc2[nH]cc(C3CCN(C)CC3)c2n1 | 3% |  | 1 | 1.2
4 | 31 nM |  |  | 7.2 nM | 310 nM |  |  |  | 380 nM |  |  |  |  |  | CN1CCC(c2c[nH]c3ccc(NC(=O)c4ccc(C#N)cc4)nc23)CC1 | 1.1% | 30 µM |  | 1.5
